Assay outcomes: PubChem BioAssay, Broad Institute
A selection: hits, their analogues and other compounds. The true share with any hit is near 2.4%.
E-sel inducer = induces E-selectin expression in human endothelial cells | P16581 | HUVEC E-selectin immunofluorescence imaging; normalized: neutral wells 0, TNF-alpha wells 100 | activation, % at 7.58 µM | 260,000 compounds, 0.37% hits | AID 686992;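 active means mean E-selectin-positive cell signal at least 10% of the positive control, reached in at least 60% of replicates, without over 20% cell loss; inconclusive means no rule given, readout overlaps actives, possibly toxicity-flagged; inactive means the rest, including those meeting only one limit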
Target sequence (P16581 whole entry, looked up): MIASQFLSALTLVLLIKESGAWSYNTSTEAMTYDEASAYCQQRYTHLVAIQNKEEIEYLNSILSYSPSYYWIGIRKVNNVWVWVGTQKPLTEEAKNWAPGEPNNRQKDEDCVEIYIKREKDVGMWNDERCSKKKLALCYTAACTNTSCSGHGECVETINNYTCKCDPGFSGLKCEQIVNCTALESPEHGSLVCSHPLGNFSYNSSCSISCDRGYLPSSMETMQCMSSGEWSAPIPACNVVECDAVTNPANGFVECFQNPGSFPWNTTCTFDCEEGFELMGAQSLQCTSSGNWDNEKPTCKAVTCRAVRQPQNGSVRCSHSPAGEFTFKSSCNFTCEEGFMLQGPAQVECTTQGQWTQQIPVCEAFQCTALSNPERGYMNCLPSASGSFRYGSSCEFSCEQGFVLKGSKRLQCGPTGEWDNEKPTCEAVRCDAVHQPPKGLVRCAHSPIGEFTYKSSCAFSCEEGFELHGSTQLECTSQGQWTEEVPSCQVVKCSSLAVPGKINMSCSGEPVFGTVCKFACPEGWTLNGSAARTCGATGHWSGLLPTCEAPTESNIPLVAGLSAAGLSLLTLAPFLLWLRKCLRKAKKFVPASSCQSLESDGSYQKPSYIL
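System: HUVEC / Compound: single concentration / Signal: immunofluorescence imaging / Read-out: percent E-selectin-positive cells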
LGR2 antag = blocks bursicon-induced cAMP signaling via Drosophila LGR2; HEK293 LGR2, CRE-luciferase, bursicon-stimulated, 4 h; inhibition, % at 9.99 µM; 380,000 compounds, 0.35% hits;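 active means drop in luminescence signal, shown as inhibition above about 50% in the replicate tests, limit read from the data, passing the limit was not always enough; inconclusive means probably only some replicates passing the limit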;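 further: agonist challenge used bursicon conditioned medium at about half maximal strength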
rRNA inh HTS = inhibits bacterial ribosomal RNA function over humanized ribosomes. 350,000 compounds, 1.6% hits. AID 720706. E. coli WT GFP vs humanized-ribosome RFP mutants, fluorescence, 24 h; hits give low values; DMSO median 0, no signal -100. GFP signal change (wild-type ribosome), % (concentration not given with the values);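 active means significant combined selectivity score with lowered wild-type GFP, culture density cut under 30%, mutant RFP and density less affected; inactive means any of these conditions unmet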
EWS-Fli inh = EWS/Fli transcriptional activity inhibition. inhibition, % at 12.6 µM. A673 NR0B1-luciferase reporter, viability-normalised. 350,000 compounds, 0.67% hits;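 active means mean inhibition of at least 50% after viability correction, with every replicate also passing that limit; inconclusive means mean reaches 50% but only one of two replicates passes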;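 further: firefly luciferase signal divided by Alamar Blue viability fluorescence both relative to DMSO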
The depositor's hits bear a star; ? = inconclusive; . = no result shown.

SMILES	E-sel inducer	LGR2 antag	rRNA inh HTS	EWS-Fli inh
O=C1CSC(c2ccccc2)N1Cc1ccccc1 (stereo unspecified)	.	3	-25	4
COc1ccc2c3c(n(C)c2c1)[C@@H](CO)NCC31CN(CC2CC2)C1	1	11	3	-9
CC1(CCc2ccccc2)NC(=O)N(Cc2cc([N+](=O)[O-])cc3c2OCOC3)C1=O (stereo unspecified)	0	-2	-24*	13
C=CCn1cccc(C(=O)Nc2ccc(C)c(C)c2)c1=O	0	-63	-30*	-123
O=C(C=Cc1ccccc1)c1cccs1	0	-6	-22*	-79
COc1ccc(-c2cc(C(=O)N(C)Cc3ccc(F)cc3)c3ccccc3n2)cc1OC	-1	6	-28*	16
COc1cc(C=NNC(=O)c2ccc(NS(=O)(=O)c3cccs3)cc2)cc(Br)c1O	0	10	-31*	9
C[C@@H]1CN([C@H](C)CO)C(=O)Cc2cc(NC(=O)NC3CCCCC3)ccc2O[C@H]1CN(C)C(=O)Nc1ccccc1	0	16	2	-1
Cc1ccc(NC(=O)c2cc3ccccc3oc2=N)cc1	0	89*	-3	69*
Cc1ccc([C@H]2C(C(=O)O)=CC[C@@H](c3cccs3)N2S(=O)(=O)c2ccc(C)cc2)cc1	0	8	-40	-18
O=C(Nc1ccccc1F)N1CC(=O)N2[C@@H](CO)[C@@H](c3ccc(C#Cc4ccccc4)cc3)[C@@H]2C1	0	14	-15	-13
CC(=O)Nc1ccc(NC(=O)CCCSc2nc3ccccc3[nH]2)cc1	0	15	2	9
C[C@H]1CN(C)C(=O)Cc2cc(NS(C)(=O)=O)ccc2O[C@@H]1CN(C)S(C)(=O)=O	.	.	1	.
c1ccc(-c2noc(-c3ccno3)n2)nc1	0	-15	5	-17
COc1cccc2c1C(=O)c1c(O)c3c(c(O)c1C2=O)C[C@@](O)(C(=O)CO)C[C@@H]3OC1CC(N)C(O)C(C)O1 (stereo partly specified)	?	.	8	10
COc1ccc(-c2cc3nc(CCl)[nH]c(=O)c3s2)cc1	.	68*	4	35
CCCCCCCn1c2c(c(=N)c3c1CCC3)CCCC2	0	.	-50	63*
O=C(C[C@H]1CC[C@H](NC(=O)c2ccc(F)cc2)[C@@H](CO)O1)NCc1ccncn1	0	-13	3	.
CN1CCN(c2ccc([N+](=O)[O-])cc2NC(=O)c2ccccc2)CC1	.	-7	.	.
Cc1ccc2nc(-c3ccc(NC(=O)COC(=O)c4ccc([N+](=O)[O-])o4)cc3)sc2c1	.	83*	-4	55*
CCCCOC(=O)C1CN(c2ccccc2)N=C1C(=O)OCC (stereo unspecified)	.	-3	.	.
CCC(COC)Oc1cc(NCc2ccccc2)c2ncn(C(C)C)c2c1 (stereo unspecified)	.	104*	8	4
CC1=NN(C(N)=S)C(=O)C1N=Nc1cccc(C(=O)O)c1 (stereo unspecified)	.	61*	14	32
CN(C)C(=O)c1ccc(NC(=O)CSc2nc3ccccc3[nH]2)cc1	-1	3	-21*	3
CCn1c(SCc2nc(-c3ccc(OC)c(OC)c3)no2)nnc1-c1cccs1	.	-9	-32*	-2
SMILES	E-sel inducer	LGR2 antag	rRNA inh HTS	EWS-Fli inh
CN(C)CCCN(C(=O)c1ccc(Cl)s1)c1nc2cc3c(cc2s1)OCO3	.	4	-12	57*
COc1ccc(NC(=O)Nc2ccc3c(c2)C(=O)N([C@@H](C)CO)C[C@H](C)[C@@H](CN(C)C(=O)Cc2ccccc2)OCCCC[C@@H](C)O3)cc1	0	14	-6	7
C/C(=N\NC(=O)COc1ccc(C)cc1[N+](=O)[O-])c1cccs1	.	-22	6	-36
Cc1ccc(S(=O)(=O)NNC(=S)Nc2ccc(Cl)cc2)cc1	3	-7	-28*	7
Cc1ccc(-n2c(SCC(=O)OC(C)C)nnc2-c2cnccn2)cc1	-1	.	.	.
CN(Cc1cccc(C(F)(F)F)c1)C(=O)C1CCC(=O)N(CC2CCCCC2)C1 (stereo unspecified)	.	1	4	3
O=c1cc(C(F)(F)F)[nH]c2ccc(C(F)(F)F)cc12	0	19	-50*	4
CCOc1ccc(C(=O)Nc2ccccc2-c2ccccc2)cc1Cl	.	3	.	.
Cn1nc(C(C)(C)C)c([N+](=O)[O-])c1C(=O)Nc1ccc(Br)cc1	4	5	-26*	-13
Cc1cc(C)c(C#N)c(SCc2nnc(-c3ccccc3)o2)n1	.	77*	10	78*
CCOC(=O)NC1CCc2cc(OC)c(OC)c(OC)c2-c2ccc(SC)c(=O)cc21 (stereo unspecified)	2	-17	5	35
CC1(C(=O)NS(=O)(=O)c2ccccc2)CCN1C(=O)Cc1ccccc1 (stereo unspecified)	0	-12	15	1
CCC(C)NC(=O)Cn1c(=O)n(CCCCC(=O)NCc2ccco2)c(=O)c2ccccc21 (stereo unspecified)	.	-20	.	.
COC(=O)c1c(C)nc(C)c(C(=O)OC)c1-c1ccc(OC)cc1	.	-2	-7	0
Cc1ccc(-c2cc(C(=O)N3CCOCC3)no2)cc1	0	63*	0	54*
O=C(Nc1ccc(F)cc1)N1CC(=O)N2[C@H](CO)[C@@H](c3ccc(-c4ccccc4)cc3)[C@@H]2C1	0	-10	-38	60*
CN(C)S(=O)(=O)c1cccc(NC(=O)COc2ccccc2C(=O)NCc2ccccc2)c1	0	-22	-34*	5
O=C(C[C@@H]1C[C@H]2c3cc(NC(=O)CC4CC4)ccc3O[C@H]2[C@H](CO)O1)NCc1ccc(Cl)cc1	0	-21	-5	6
COC(=O)c1nn(-c2ccccc2)c(Sc2ccc(Br)cc2)c1/C=N/O	.	-1	-20*	.
COc1ccc2c3c(n(C)c2c1)[C@H](CO)N(CC1CCCCC1)CC31CN(C(C)=O)C1	0	-4	7	21
O=C(NCC[C@@H]1CC[C@@H](NC(=O)c2cnccn2)[C@@H](CO)O1)Nc1ccc(Cl)cc1	-1	-10	-4	-13
CC(C)c1ccc(-c2csc3ncnc(N4CCN(C)CC4)c23)cc1	.	-2	-28*	-2
CCc1ccc(-n2c(=S)sc3c(=O)n(-c4ccccc4C)c(SCC(=O)O)nc32)cc1	60*	-5	-20	8
C[C@H](CO)N1C[C@H](C)[C@H](CN(C)S(=O)(=O)c2ccc(Cl)cc2)Oc2ccc(NC(=O)Nc3ccc(F)cc3)cc2CC1=O	40*	9	2	31
Cc1cc(C(c2ccc(O)cc2)c2cc(C)c(O)cc2C)c(C)cc1O	.	8	-37*	18
